The values below come from ChEMBL document CHEMBL1821604, “Anticancer activity and cDNA microarray studies of a (RS)-1,2,3,5-tetrahydro-4,1-benzoxazepine-3-yl]-6-chloro-9H-purine, and an acyclic (RS)-O,N-acetalic 6-chloro-7H-purine” (Eur J Med Chem, 2011).

Assay type in all cases: functional
Assay [1] concerns HT-29. Kind of assay: Down regulation of ALB gene expression in human HT-29 cells at IC50 after 48 hrs by cDNA microarray technique relative to control. The method in brief:
(§1)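 8 × 10⁶ cells exposed 48 h to compound at its IC50 concentration; total RNA isolated with trizol/chloroform and RNeasy columns including on-column DNase step; RNA quantified by OD 260/280; DMSO-treated cultures as control.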

The subject of assay [2] is HT-29. Kind of assay: Down regulation of HAS2 gene expression in human HT-29 cells at IC50 after 48 hrs by cDNA microarray technique relative to control. The method in brief: (§2)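 Cells (8 × 10⁶) were cultured in DMEM with 10% heat-inactivated FBS at 37 °C under 5% CO₂. They were exposed for 48 h to compound at its IC₅₀, with DMSO-treated parallel cultures as controls (final DMSO ≤0.1% v/v). Total RNA was isolated by trizol/chloroform phase separation, RNeasy column cleanup and on-column DNase, then quantified by OD260/OD280. Expression was profiled by cDNA microarray relative to control.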

In assay [3] the test system is HT-29. Kind of assay: Down regulation of CD1B gene expression in human HT-29 cells at IC50 after 48 hrs by cDNA microarray technique relative to control. The gist of the method:
as §1

Assay [4] concerns HT-29. Kind of assay: Down regulation of FADS6 gene expression in human HT-29 cells at IC50 after 48 hrs by cDNA microarray technique relative to control. The gist of the method: as §2
Assay [5] has as its system MCF7. The assay can be described thus: Down regulation of EFHC2 gene expression in human MCF7 cells at IC50 after 48 hrs by cDNA microarray technique relative to control. The method in brief:
as §2

Assay [6] has as its system MCF7. Kind of assay: Down regulation of TGM4 gene expression in human MCF7 cells at IC50 after 48 hrs by cDNA microarray technique relative to control.
The test system of assay [7] is HT-29. The assay can be described thus: Down regulation of GBP1 gene expression in human HT-29 cells at IC50 after 48 hrs by cDNA microarray technique relative to control. The gist of the method: as §2
Assay [8] has as its system MCF7. Kind of assay: Upregulation of ERG gene expression in human MCF7 cells at IC50 after 48 hrs by cDNA microarray technique relative to control.
In assay [9] the test system is HT-29. The assay can be described thus: Down regulation of DNAJC5B gene expression in human HT-29 cells at IC50 after 48 hrs by cDNA microarray technique relative to control. The method in brief:
as §2

For assay [10], the system named is HT-29. Kind of assay: Down regulation of IL12RB2 gene expression in human HT-29 cells at IC50 after 48 hrs by cDNA microarray technique relative to control. The gist of the method:
as §2

The test system of assay [11] is MCF7. Kind of assay: Down regulation of PGLYRP4 gene expression in human MCF7 cells at IC50 after 48 hrs by cDNA microarray technique relative to control.
Assay [12] concerns MCF7. Kind of assay: Down regulation of C20orf54 gene expression in human MCF7 cells at IC50 after 48 hrs by cDNA microarray technique relative to control. The method in brief:
as §1

Assay [13] has as its system HT-29. The assay can be described thus: Down regulation of LIN28 gene expression in human HT-29 cells at IC50 after 48 hrs by cDNA microarray technique relative to control. The method in brief: as §2
Assay [14] has as its system MCF7. Kind of assay: Upregulation of CRTAM gene expression in human MCF7 cells at IC50 after 48 hrs by cDNA microarray technique relative to control.
Assay [15] has as its system HT-29. The assay can be described thus: Down regulation of FLJ25476 gene expression in human HT-29 cells at IC50 after 48 hrs by cDNA microarray technique relative to control. The gist of the method: as §2
Assay [16] relates to HT-29. Kind of assay: Upregulation of YPEL1 gene expression in human HT-29 cells at IC50 after 48 hrs by cDNA microarray technique relative to control.
The test system of assay [17] is HT-29. The assay can be described thus: Down regulation of LOC144448 gene expression in human HT-29 cells at IC50 after 48 hrs by cDNA microarray technique relative to control.
Assay [18] has as its system HT-29. The assay can be described thus: Down regulation of ZNF482 gene expression in human HT-29 cells at IC50 after 48 hrs by cDNA microarray technique relative to control.
Assay [19] relates to HT-29. Kind of assay: Down regulation of ARPC4 gene expression in human HT-29 cells at IC50 after 48 hrs by cDNA microarray technique relative to control. The gist of the method: as §1
The test system of assay [20] is HT-29. Kind of assay: Upregulation of EGLN3 gene expression in human HT-29 cells at IC50 after 48 hrs by cDNA microarray technique relative to control.
The subject of assay [21] is HT-29. Kind of assay: Down regulation of C20orf178 gene expression in human HT-29 cells at IC50 after 48 hrs by cDNA microarray technique relative to control. The method in brief: as §1
Assay [22] concerns HT-29. Kind of assay: Down regulation of PRPS1 gene expression in human HT-29 cells at IC50 after 48 hrs by cDNA microarray technique relative to control.
The test system of assay [23] is HT-29. The assay can be described thus: Down regulation of TMED9 gene expression in human HT-29 cells at IC50 after 48 hrs by cDNA microarray technique relative to control.
In assay [24] the test system is MCF7. The assay can be described thus: Down regulation of LTBP2 gene expression in human MCF7 cells at IC50 after 48 hrs by cDNA microarray technique relative to control.
Assay [25] relates to MCF7. Kind of assay: Down regulation of THC2441203 gene expression in human MCF7 cells at IC50 after 48 hrs by cDNA microarray technique relative to control.
Assay [26] concerns HT-29. Kind of assay: Down regulation of BAZ2A gene expression in human HT-29 cells at IC50 after 48 hrs by cDNA microarray technique relative to control. The method in brief:
as §1

For assay [27], the system named is MCF7. Kind of assay: Down regulation of P2RY13 gene expression in human MCF7 cells at IC50 after 48 hrs by cDNA microarray technique relative to control.
Assay [28] relates to MCF7. Kind of assay: Down regulation of THC2438856 gene expression in human MCF7 cells at IC50 after 48 hrs by cDNA microarray technique relative to control.
For assay [29], the system named is MCF7. The assay can be described thus: Down regulation of SPINK2 gene expression in human MCF7 cells at IC50 after 48 hrs by cDNA microarray technique relative to control.
The test system of assay [30] is MCF7. The assay can be described thus: Upregulation of FLJ14075 gene expression in human MCF7 cells at IC50 after 48 hrs by cDNA microarray technique relative to control.
Assay [31] has as its system HT-29. Kind of assay: Down regulation of PLCB4 gene expression in human HT-29 cells at IC50 after 48 hrs by cDNA microarray technique relative to control.
Assay [32] deals with MCF7. Kind of assay: Upregulation of AY232284 gene expression in human MCF7 cells at IC50 after 48 hrs by cDNA microarray technique relative to control.
Assay [33] concerns HT-29. The assay can be described thus: Down regulation of LIR9 gene expression in human HT-29 cells at IC50 after 48 hrs by cDNA microarray technique relative to control. The gist of the method:
as §2

Assay [34] deals with MCF7. The assay can be described thus: Down regulation of TAS2R40 gene expression in human MCF7 cells at IC50 after 48 hrs by cDNA microarray technique relative to control.
Assay [35] relates to MCF7. The assay can be described thus: Down regulation of OR8A1 gene expression in human MCF7 cells at IC50 after 48 hrs by cDNA microarray technique relative to control.
For assay [36], the system named is MCF7. The assay can be described thus: Upregulation of CALM1 gene expression in human MCF7 cells at IC50 after 48 hrs by cDNA microarray technique relative to control.
The subject of assay [37] is HT-29. Kind of assay: Down regulation of DT1P1A10 gene expression in human HT-29 cells at IC50 after 48 hrs by cDNA microarray technique relative to control. The method in brief: as §2
Assay [38] relates to HT-29. The assay can be described thus: Upregulation of C1orf24 gene expression in human HT-29 cells at IC50 after 48 hrs by cDNA microarray technique relative to control.

On to `COC(CN(c1ccccc1CO)S(=O)(=O)c1ccccc1[N+](=O)[O-])n1cnc2ncnc(Cl)c21` (racemic), for which the “fold change (FC)” value in the assay with HT-29 [1] was -2.32; with HT-29 [2] it was -2.01; in the assay with HT-29 [3], -2.32; in the assay on HT-29 [4] it was -2.34; in the assay with MCF7 [5], -2.27; in the assay with MCF7 [6], -2.58. Besides, the “fold change (FC)” value in the assay on HT-29 [7] is on record as -2.47; in the assay on MCF7 [8] it was 2; in the assay with HT-29 [9], -2.49; in the assay on HT-29 [10], -2.3; in the assay with MCF7 [11], -2.45; in the assay on MCF7 [12], -2.14. Further, the “fold change (FC)” value in the assay with HT-29 [13] was -2.02; in the assay on MCF7 [14], 2.09; with HT-29 [15], -2.11; in the assay with HT-29 [16], 4.71; in the assay on HT-29 [17], -2.45.
In the case of `O=C(OCC1c2ccccc2-c2ccccc21)N1CC(n2cnc3c(Cl)ncnc32)OCc2ccccc21` (racemic), the “fold change (FC)” value in the assay on HT-29 [18] was -2.28; in the assay with HT-29 [19], -2.07; in the assay with HT-29 [20], 2.14; in the assay with HT-29 [21], -2.21; in the assay on HT-29 [22], -2.68; with HT-29 [23], -3.95. Moreover, the “fold change (FC)” value is given as -3.28 in the assay with MCF7 [24]; -3.19 in the assay with MCF7 [25]; -2.65 in the assay with HT-29 [26]; -3.05 with MCF7 [27]; -3.05 in the assay on MCF7 [28]; -3.01 in the assay on MCF7 [29]. Moreover, the “fold change (FC)” value in the assay with MCF7 [30] was 4.84; with HT-29 [31], -2.11; in the assay with MCF7 [32] it was 3.98; in the assay with HT-29 [33] it was -2.08; with MCF7 [34], -2.85; in the assay on MCF7 [35], -3.03. In addition, the “fold change (FC)” value in the assay with MCF7 [36] was 2.99; in the assay with HT-29 [37] it was -2.28; in the assay on HT-29 [38], 2.44.
